HMGR II inh: blocks class II HMG-CoA reductase of Enterococcus faecalis. purified E. faecalis HMGR, NADPH absorbance 340 nm kinetic. inhibition, % at 10 µM. hit rate 0.41% among 190,000;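 active = inhibition above a set limit, the median over all tested compounds plus 3 SD, cut at about 9.5% in these data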;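 note: enzyme runs in reverse so mevalonate oxidation gives rising NADPH absorbance; 0% = complete reaction with DMSO and 100% = background rate lacking mevalonate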
Rad51 HR inh: blocks human Rad51 in homologous recombination; hRad51 DNA strand exchange, fluorescence dequenching; inhibition, % at 10 µM; hit rate 0.085% among 200,000; AID 1385;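 active = inhibition above 40% at the single screening dose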;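 note: 0% = DMSO control wells and 100% = blanks with heterologous ssDNA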
Target sequence (Q06609 whole entry, looked up): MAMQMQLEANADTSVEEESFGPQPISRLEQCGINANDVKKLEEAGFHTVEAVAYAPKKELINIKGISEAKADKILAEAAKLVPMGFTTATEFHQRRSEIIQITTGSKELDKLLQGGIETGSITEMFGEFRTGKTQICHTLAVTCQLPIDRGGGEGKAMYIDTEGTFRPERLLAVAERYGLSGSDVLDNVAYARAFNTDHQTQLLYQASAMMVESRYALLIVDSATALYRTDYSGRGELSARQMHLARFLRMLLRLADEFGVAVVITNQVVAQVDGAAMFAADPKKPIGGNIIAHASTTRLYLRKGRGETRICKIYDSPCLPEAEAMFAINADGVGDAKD
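material = hRad51 filaments on single-stranded DNA | timing = filaments 15 min 37 °C, then compound 30 min | signal = FRET fluorescence dequenching, excitation 485 nm, emission 520 nm | benchmarks = control wells and blank wells on each plate | evaluation = percent inhibition relative to plate controls and blanks | compound = 10 µM final, single point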
BB579 growth dn: reduces growth of yeast BB579 in restrictive medium. AID 804. hit rate 0.51% among 140,000. inhibition, % at 10 µM. S. cerevisiae BB579 growth, OD615, 48 h;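 active = inhibition above a set limit, 3 SD over the mean compound inhibition, cut at about 44% in these data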
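Assay system: S. cerevisiae DeaD strain BB579 yeast. Medium: CSMM-D restrictive synthetic medium containing dextrose (glucose). Times: 4 h cell preincubation, 48 h compound exposure, 30 °C humidified. Signal: OD615 turbidity measurement. Benchmarks: positive control amphotericin B 10 µg/mL.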
Measles CPE: protection of cells from measles virus; Measles virus-infected cells, CPE protection, absorbance; protection (pct of control), % at 4 µM; hit rate 1.5% among 140,000; AID 841; in the data active = protection mostly above about 24%, no sharp cut-off; inactive = mostly below about 26%
Yeast life ext: extends the lifespan of yeast; S. cerevisiae growth with nicotinamide, OD615; deaD strain in restrictive glucose medium; inhibition of the nicotinamide effect, % at 10 µM; hit rate 0.68% among 130,000; AID 775;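 active = inhibition above a set limit, placed 3 SD over the median of all compounds, cut at about 26% in these data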;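 note: 0% = nicotinamide-treated wells and 100% = cells grown without nicotinamide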
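Assay system: engineered S. cerevisiae DeaD replicative-lifespan strain, galactose-grown log-phase cells; medium: restrictive CSMM-D dextrose medium; also added: nicotinamide, 1.5 mM, co-present with compound; schedule: 48 h compound exposure at 30 °C, humidified; detection: absorbance at 615 nm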
Arbovirus inh: arbovirus infection inhibition | arbovirus infection cell-based antiviral screen | inhibition, % at 10 µM | hit rate 0.37% among 200,000 | AID 1251; in the data active = inhibition above about 30%
The depositor's hits bear a star. Sampled rows, rich in hits. Any-hit rate of the full collection: about 2.4%.

Screening O=C(CSc1ccc2ccccc2c1)Nc1nc2ccccc2[nH]1 returned HMGR II inh -1.9, Rad51 HR inh -6.2, BB579 growth dn -15.0, Measles CPE 42.5*, Yeast life ext -4.6 and Arbovirus inh -9.4.
For O=C(Nc1cccc(F)c1)c1cccnc1N1CCOCC1 the results were HMGR II inh 0.4, Rad51 HR inh -5.9, BB579 growth dn 17.9, Measles CPE 23.7*, Yeast life ext -3.6 and Arbovirus inh -1.8.
Screening O=C(COc1cccc([N+](=O)[O-])c1)N/N=C/c1ccco1 returned HMGR II inh 9.6*, Rad51 HR inh 7.5 and Arbovirus inh 2.2.
Screening O=C(c1cn[nH]c1)c1cc(F)ccc1O returned HMGR II inh -4.0, Rad51 HR inh 4.5, BB579 growth dn -39.4, Measles CPE 42.2*, Yeast life ext -6.0 and Arbovirus inh 0.6.
For CSc1ccccc1NC(=O)CN(C)CC(=O)Nc1c(F)cccc1F the results were HMGR II inh -0.1, Rad51 HR inh 0.8, BB579 growth dn -37.9, Measles CPE 9.0, Yeast life ext 3.5 and Arbovirus inh -0.6.
For COc1ccc(NC(=O)CN(C)CC(=O)Nc2ccc(Cl)cc2F)cc1 the results were HMGR II inh -8.7, Rad51 HR inh -22.2 and Arbovirus inh -2.7.
`Cc1cccc(C)c1NC(=O)c1ccc(-c2ccc(Cl)cc2Cl)o1` gave HMGR II inh -3.2, Rad51 HR inh 4.3, BB579 growth dn -39.7, Measles CPE 9.9, Yeast life ext -7.6 and Arbovirus inh 27.6.
For Oc1ccc(CN2CCN(Cc3ccccc3)CC2)c2cccnc12 the results were HMGR II inh -6.6, Rad51 HR inh 1.9, BB579 growth dn -19.8, Measles CPE 6.1, Yeast life ext -16.5 and Arbovirus inh -13.9.
For CCCCCC(=O)N1CCN(CCN=CC2=C(O)CC(c3ccc(OC)cc3)CC2=O)CC1 (configuration not stated) the results were HMGR II inh -2.5, Rad51 HR inh -8.0, BB579 growth dn -2.9, Measles CPE 10.2, Yeast life ext 8.2 and Arbovirus inh 2.6.
C=C(C(=O)c1ccccc1)C(C)CC(=O)c1ccccc1 (configuration not stated) was read as HMGR II inh -0.7, Rad51 HR inh 5.5, BB579 growth dn -17.3, Measles CPE 8.4, Yeast life ext 34.2* and Arbovirus inh -21.5.
COc1ccc(/C=N/NC(=O)c2csc(-n3nc(C)cc3C(F)(F)F)n2)cc1 was read as HMGR II inh 0.0, Rad51 HR inh -0.9, BB579 growth dn -45.2, Measles CPE 13.2, Yeast life ext 141.6* and Arbovirus inh -19.8.
`ClC(Cl)(c1nnnn1-c1ccccc1)c1nnnn1-c1ccccc1` gave HMGR II inh -1.7, Rad51 HR inh 1.9, BB579 growth dn -41.3, Measles CPE 6.9, Yeast life ext 50.4* and Arbovirus inh -31.1.
Cc1cc(C(=O)Nc2nnc(C3CCCCC3)s2)no1 was read as HMGR II inh -2.1, Rad51 HR inh -0.1, BB579 growth dn -8.4, Measles CPE 1.8, Yeast life ext -6.2 and Arbovirus inh 5.0.
Screening CS(=O)(=O)N1CCc2cc(-c3csc(NC(=O)Cc4cccs4)n3)ccc21 returned HMGR II inh -0.6, Rad51 HR inh 7.0, BB579 growth dn -41.5, Measles CPE 101.4*, Yeast life ext -17.2 and Arbovirus inh -31.6.
Screening O=C(O)/C=C/C(=O)Nc1ccc(S(=O)(=O)N2CCCC2)cc1 returned HMGR II inh -1.9, Rad51 HR inh -1.4 and Arbovirus inh 14.5.
Screening Cc1ccc(Nc2nc3ccccc3s2)cc1 returned HMGR II inh -7.2, Rad51 HR inh -0.6, BB579 growth dn -0.8, Measles CPE 18.2, Yeast life ext -10.2 and Arbovirus inh 2.4.
Screening COc1ccccc1C(=O)NNC(=S)NC(=O)c1ccco1 returned HMGR II inh -4.3, Rad51 HR inh -7.0, BB579 growth dn 81.5*, Measles CPE 12.5, Yeast life ext 8.0 and Arbovirus inh -25.6.
`O=[N+]([O-])c1ccc(N/N=C/c2ccc(O)c(O)c2O)c(S(=O)(=O)N2CCOCC2)c1` gave HMGR II inh 21.8*, Rad51 HR inh 0.5 and Arbovirus inh -9.4.
COc1ccc(C2=CC(c3ccc(C)cc3)n3nnnc3N2)cc1 (configuration not stated) was read as HMGR II inh -9.9, Rad51 HR inh -10.0, BB579 growth dn -48.3, Measles CPE 16.7, Yeast life ext 1.1 and Arbovirus inh 37.8*.
For CCCCCCCCCCCCCCCC[n+]1ccc(C(N)=O)cc1 the results were HMGR II inh 2.0, Rad51 HR inh 4.4, BB579 growth dn 100.0*, Measles CPE 13.2, Yeast life ext -13.2 and Arbovirus inh -37.9.
`COc1ccccc1-c1cc(C(F)(F)F)c(C#N)c(=O)[nH]1` gave HMGR II inh 1.1, Rad51 HR inh 16.0 and Arbovirus inh 19.1.
Screening CCc1cc(=O)oc2cc(C)c(CN3CCCC(C)C3)c(O)c12 (configuration not stated) returned HMGR II inh -5.8, Rad51 HR inh -5.7, BB579 growth dn -35.0, Measles CPE 4.7, Yeast life ext 30.2* and Arbovirus inh -1.9.
Screening O=C(COC(=O)c1ccccc1Nc1cccc(C(F)(F)F)c1)NCc1ccco1 returned HMGR II inh 3.1, Rad51 HR inh -2.8, BB579 growth dn -17.0, Measles CPE 18.1, Yeast life ext -17.6 and Arbovirus inh 17.8.
Screening COc1ccc(-c2nc(N3CCOCC3)nc3n[nH]c(N)c23)cc1 returned HMGR II inh -2.0, Rad51 HR inh -3.7, BB579 growth dn -48.1, Measles CPE 27.8*, Yeast life ext -9.6 and Arbovirus inh 2.6.
O=C(/C=C/Nc1ccc(Br)cc1F)c1ccco1 was read as HMGR II inh 9.8*, Rad51 HR inh 13.7 and Arbovirus inh -4.5.
Screening NC1=NN=C(N2N=C(c3ccc(Br)cc3)CC2(O)C(F)(F)F)n2ncnc2C1 (configuration not stated) returned HMGR II inh -1.6, Rad51 HR inh -5.1 and Arbovirus inh -3.9.
`O=C(NCc1ccccn1)C(=O)N/N=C/c1ccc2c(c1)OCO2` gave HMGR II inh -1.2, Rad51 HR inh 0.3 and Arbovirus inh 8.1.
Screening CC(=O)OCC1=C(C(=O)O)N2C(=O)C(NC(=O)C(C)Cn3nc(C)c(Cl)c3C)C2SC1 (configuration not stated) returned HMGR II inh -6.1 and Arbovirus inh 4.2.
For CC(=O)Nc1ccc(-c2csc(NC(=O)c3ccc(C)o3)n2)cc1 the results were HMGR II inh 3.0, Rad51 HR inh -5.4, BB579 growth dn -49.5, Measles CPE 22.4, Yeast life ext -21.2 and Arbovirus inh 38.5*.

Assay outcomes from PubChem.
